aSyn UTR inh = MLPCN primary screen, SNCA 5' untranslated region | alpha-synuclein 5'UTR reporter, inhibitor activity | 300,000 compounds, 0.82% hits | AID 1813 | inhibition, % (tested at 7.5 µM); in the data active = inhibition above about 60%;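 note: H4 neuroglioblastoma cells stably carrying SNCA 5'UTR luciferase fusion; 0% = DMSO wells and 100% = positive control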
Jurkat NFkB inh = inhibitors of the PMA/ionomycin-induced NF-kB reporter in Jurkat cells; inhibition, % at 4 µM; PMA/ionomycin-induced NF-kB luciferase reporter, luminescence; AID 435003; 330,000 compounds, 0.53% hits; in the data active = inhibition above about 50%
APP 5UTR inh = APP translation inhibition; SH-SY5Y APP 5'UTR-luciferase reporter, luminescence; 190,000 compounds, 0.82% hits; inhibition, % at 2 µM;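 active = inhibition above a set limit, derived from the sample mean plus 3 SD, cut at about 45% in these data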
697 NFkB inh = lowers PMA/ionomycin-induced NF-kB signal in 697 B cells; inhibition, % at 4 µM; 330,000 compounds, 0.33% hits; AID 435022; 697 B-cell NF-kB luciferase reporter, 16 h; in the data active = inhibition above about 35%
Hep lipid drop = modulators of hepatic lipid droplet formation; AML12 mouse hepatocytes, oleate lipid droplets, BODIPY imaging; inhibition, % at 6.5 µM; 240,000 compounds, 0.4% hits; AID 1656;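 active = lipid droplet intensity inhibited by at least 50%, with more than 500 cells counted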
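Material – mouse AML12 hepatocyte cell line, fixed after treatment · Compound dosing – one dose, 6.5 µM compound · Times – compound with oleate, overnight · Measured by – Image-based BODIPY and DAPI two-channel analysis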
H9c2 TAG inh = inhibitors of triacylglycerol accumulation | H9c2 cells, Nile Red lipid (TAG) fluorescence; cells loaded with 200 µM oleic acid | inhibition, % at 12.5 µM | 230,000 compounds, 0.66% hits | AID 651582;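 active = pattern-corrected inhibition of lipid staining of at least 50% with the nuclear-stain viability signal not falling by more than 50%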;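 note: 0% = DMSO wells and 100% = triacsin C control wells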
697 NFkB conf = lowers PMA/ionomycin-induced NF-kB signal in 697 B cells; 2,000 compounds, 35% hits; inhibition, % at 4 µM; shares compounds with 697 NFkB inh; AID 449746; 697 B-cell NF-kB luciferase, 16 h; in the data active = inhibition mostly above about 28%, no sharp cut-off; inactive = mostly below about 22%
An asterisk follows results filed as active; i = inactive; / = not tested or not shown. Rows were chosen to be rich in hits. Some 1.9% of all compounds tested hit in one or more screens of this group.

SMILES | aSyn UTR inh | Jurkat NFkB inh | APP 5UTR inh | 697 NFkB inh | Hep lipid drop | H9c2 TAG inh | 697 NFkB conf
c1ccc(-c2cn3c4c(sc3n2)CCCC4)cc1 | 116.8* | -7.8 | -87.8 | -335.5 | 7.7 | 4.5 | -383.3
CCCCCCN1C[C@H](n2cc(-c3ccc(F)cc3)nn2)[C@@H](O)C[C@@H]1c1ccc(C)cc1 | / | / | / | / | / | 1.8 | /
Cc1ccc(O)c(-c2cc(C(F)(F)F)[nH]n2)c1 | -42.1 | 10.0 | -13.9 | 40.0* | / | / | 22.1
COc1cccc(/C=C/C(=O)NCc2ccc(S(N)(=O)=O)cc2)c1 | -2.4 | 7.4 | / | 10.4 | -13.1 | 3.8 | /
Cc1ccc(N=Nc2c(N)n[nH]c2N)cc1 | -93.1 | -32.5 | / | -13.7 | / | / | /
COCOc1cccc(CN2CCC2(C)C(=O)Nc2cc(OC)ccc2OC)c1 (stereo unspecified) | / | / | / | / | / | -64.6 | /
CC(C=NNc1ccc([N+](=O)[O-])cn1)=Cc1ccccc1 | / | / | / | / | / | -13.5 | /
CC(C)CCNC(=O)CCCOc1cc(=O)n(C)c2ccccc12 | -4.5 | -8.9 | -9.3 | 52.4* | / | / | 55.3*
N#Cc1c(-c2ccc(F)cc2)c(-c2ccc(F)cc2)nn(CCO)c1=O | / | / | / | / | / | 23.7 | /
COc1ccc(-c2nsc3c(N4CCCC4)ncnc23)cc1 | 70.2* | -76.8 | -156.4 | -457.7 | / | -12.1 | -348.2
OC(c1cc(Cl)cc(Cl)c1)c1ncc(-c2ccccc2F)[nH]1 (stereo unspecified) | / | / | / | / | / | -17.3 | /
Cc1ccccc1S(=O)(=O)N(C)C[C@@H]1OCc2ccccc2-c2c(n(C)c3ccccc23)C(=O)N([C@H](C)CO)C[C@@H]1C | / | / | / | / | / | 40.0 | /
Cc1ccc(Cn2ccc(=O)c(OCc3ccccc3)c2C)cc1 | -109.5 | -36.5 | -35.3 | -34.0 | / | / | /
CC1=CC(C)(C)N2C(=O)C3(C(C#N)=C(N)Oc4cc(C)oc(=O)c43)c3cc(C)cc1c32 (stereo unspecified) | 2.0 | -3.7 | -13.2 | -12.9 | / | -3.4 | /
CCN1CCN(c2ccc(S(=O)(=O)N3CCCCC3)cc2NC(=O)c2sccc2C)CC1 | -14.2 | 3.9 | / | -14.9 | / | 8.4 | /
O=C1/C(=N/n2cnnc2)c2ccccc2N1Cc1ccccc1 | -15.4 | 5.3 | -10.2 | -29.3 | / | / | /
Cc1ccc(S(=O)(=O)Nc2cccc(C(=O)NCC(c3ccco3)N3CCCC3)c2)cc1F (stereo unspecified) | 10.4 | 5.9 | / | 7.6 | / | 5.5 | /
COc1cc(C)ccc1S(=O)(=O)NC(=O)C1(C)CCN1C(=O)COc1ccc(Cl)cc1 (stereo unspecified) | / | / | / | / | / | 18.0 | /
Cc1csc(SCC(=O)c2cc(C)n(Cc3cccs3)c2C)n1 | 73.0* | -51.4 | -120.1 | -345.8 | / | -16.0 | -161.2
CCC1([N+](=O)[O-])COC(c2ccc(OC)cc2)OC1 (stereo unspecified) | / | / | / | / | / | -12.1 | /
CCOc1ccccc1N(CC(=O)NC1CCCCC1)S(=O)(=O)c1ccccc1 | 2.4 | 5.7 | / | 16.3 | -39.2 | / | /
CN(C)CC1(C)Cc2ccsc2C1O (stereo unspecified) | / | / | / | / | / | -9.0 | /
O=C(Nc1nnc([C@H]2C[C@H](O)[C@@H](CO)O2)s1)c1cccc(Oc2ccccc2)c1 | / | / | / | / | / | 6.8 | /
O=C(CCCN1C(=O)/C(=C/c2ccccc2Cl)SC1=S)NNC(=O)c1ccc(Cl)cc1Cl | 71.3* | 27.2 | / | 59.7* | -3.9 | -7.6 | 39.3*
COC(=O)C1CCN(C(=O)c2oc3c(Cl)cc(C)cc3c2C)CC1 | -74.1 | -99.5 | / | -264.5 | -22.2 | / | -281.8
SMILES | aSyn UTR inh | Jurkat NFkB inh | APP 5UTR inh | 697 NFkB inh | Hep lipid drop | H9c2 TAG inh | 697 NFkB conf
CCNC(=O)C1CCCN(C(=O)c2ccccc2OC(F)(F)F)CC1 (stereo unspecified) | / | / | / | / | / | -1.3 | /
CCN1/C(=C\c2ccc3cc(C)ccc3[n+]2CC)Sc2cc(C)c(C)cc21 | 14.4 | / | 41.0 | / | -30.2 | -60.3 | /
O=C(NCc1ccccc1)C1CCN(S(=O)(=O)N2CCOCC2)CC1 | -18.2 | -4.7 | 7.5 | 40.8* | / | / | -3.6
CCC1(C)N=C(N)Nc2nc3cc(C)c(C)cc3n21 (stereo unspecified) | -1.7 | -32.1 | / | -94.5 | -1.2 | / | /
O=C(C=Cc1ccccc1)c1c[nH]c2ccccc2c1=O | / | / | / | / | / | 12.8 | /
CCN(CC)S(=O)(=O)c1cccc(NC(=O)c2ccc(Sc3nncn3C)c([N+](=O)[O-])c2)c1 | 8.2 | 9.2 | -1.3 | 37.2* | -26.4 | 34.3 | 11.9
CNC(=O)c1cc(Oc2ccc(NC(=O)Nc3ccc(Cl)c(C(F)(F)F)c3)cc2)ccn1 | / | 28.7 | / | 62.5* | / | -8.0 | 59.5*
C=CCNC(=O)/C(C#N)=C\c1cc(Cl)c(O)c(OCC)c1 | 6.7 | / | -12.2 | / | -27.9 | / | /
CC(C)NC(=O)NC(=O)COC(=O)c1cccc(OC(F)F)c1 | 10.3 | 0.3 | 11.8 | 21.6 | 6.3 | -6.4 | /
COc1ccc(/C=N/OCC(=O)NC(c2ccccc2)c2ccccc2)cc1OC | 32.9 | 43.5 | 22.3 | 68.4* | 2.5 | -6.7 | 38.5*
O=C(CCCN1C(=O)/C(=C/c2ccccc2Cl)SC1=S)NNC(=O)c1ccccc1 | 62.1* | 12.9 | 27.7 | 39.8* | 4.6 | / | 41.9*
O=C(CCCc1nc(-c2ccccc2Cl)no1)NC1CCCC1 | 98.8* | 0.7 | / | 74.4* | -1.8 | / | 78.0*
CC(=O)c1ccc(S(=O)(=O)Nc2ccc(C(=O)N3CCC3)cc2)cc1 | / | 12.0 | / | 19.0 | / | 12.4 | /
Cc1cc(C)c(C#N)c(SCc2nnc(-c3ccccc3)o2)n1 | 102.4* | 28.5 | -43.8 | -361.7 | 2.6 | -0.3 | -46.7
O=C1C2C3C=CC(C2C(=O)N1CCCO)C1C2C(=O)N(CCCO)C(=O)C2C31 (stereo unspecified) | 6.4 | -4.5 | 5.4 | 17.1 | -18.5 | / | /
COc1ccccc1/C=C1/SC(=S)N(CCC(=O)Nc2cccnc2)C1=O | 12.3 | 1.4 | / | 35.4* | -6.7 | 14.0 | 27.9*
O=C1C(C=NCc2ccncc2)=C(O)c2ccccc21 | -4.0 | 6.0 | -17.1 | 1.5 | -8.1 | 25.6 | /
O=C(CC1OC(=O)c2ccccc21)Nc1cc(Cl)ccc1N1CCOCC1 (stereo unspecified) | / | -15.8 | / | -9.7 | / | -13.5 | /
Cc1ccc(C(=O)Nc2ncc3c(Cl)cccc3n2)cc1 | 64.5* | -77.1 | -140.7 | -255.9 | / | -3.4 | -262.8
COc1ccc(NC(=O)COc2coc(CN3c4ccccc4CC3C)cc2=O)cc1 (stereo unspecified) | 6.0 | 19.3 | / | 18.3 | / | -1.4 | /
COc1ccccc1CNC(=O)COC(=O)C1=COCCO1 | 15.5 | 7.9 | 13.9 | 10.2 | / | -14.4 | /

Source: PubChem BioAssay (several laboratories)
